Assay results pooled from the literature.
Each line is one published result; the experiments were not run side by side.
Target: Cyclin-dependent kinase 9 (CDK9, Homo sapiens, UniProt P50750)

CC(C)(C)c1cnc(CSc2cnc(NC(=O)C3CCN(C(=O)COCCOCCN4Cc5cc6c(cc5C4)C(=O)N(C4CCC(=O)NC4=O)C6=O)CC3)s2)o1 (stereo not drawn) — inhibition (protein level; degrader; western blot; TC-71; 25 nM): 80.7%
CCCCC(=O)Nc1ccc(-c2ccc3ncn(CCC)c(=O)c3c2)cn1 — remaining binding (binding; competition with immobilised ligand; 0.5 µM): 92%
CO[C@@H]1[C@H](N(C)C(=O)c2ccccc2)C[C@H]2O[C@]1(C)n1c3ccccc3c3c4c(c5c6ccccc6n2c5c31)C(=O)NC4 — inhibition (enzyme activity; inhibitor; 1 µM): 3%
CN1CCN(C(=O)c2ccc(NC(=O)Nc3ccc(N(C)c4ccnc(Nc5ccc(CS(C)(=O)=O)cc5)n4)cc3)cc2)CC1 — remaining binding (binding; 1 µM): 69%
C1=C/COCc2cc(ccc2OCCN2CCCC2)Nc2nccc(n2)-c2cccc(c2)COC/1 — remaining binding (binding; 0.1 µM): 64%
N#Cc1ccc(NC(=O)Nc2ccccc2)cc1 — remaining binding (cell-free assay; competition with immobilised ligand; 25 µM): 100%
CNS(=O)(=O)c1ccc(Nc2ncc(C(F)(F)F)c(N3CCC[C@](C)(O)C3)n2)c(C)c1 — remaining binding (binding; competition with immobilised ligand; 1 µM): 98%
CC(C)(C)c1cnc(CSc2cnc(NC(=O)C3CCN(C(=O)CCCCCCCCCCCN4Cc5cc6c(cc5C4)C(=O)N(C4CCC(=O)NC4=O)C6=O)CC3)s2)o1 (stereo not drawn) — inhibition (protein level; degrader; western blot; TC-71; 25 nM): 78%
C[C@H]1CC[C@H](n2c3cnccc3c3cnc(Nc4ccc5c(n4)CCN(C(=O)CO)C5)nc32)CC1 — remaining signal (cell-free assay; 1 µM): 60%
CC(C)(C)c1cnc(CSc2cnc(NC(=O)C3CCN(C(=O)CCOCCN4Cc5cc6c(cc5C4)C(=O)N(C4CCC(=O)NC4=O)C6=O)CC3)s2)o1 (stereo not drawn) — inhibition (protein level; degrader; western blot; TC-71; 25 nM): 87.5%
C[C@]1(O)CCCN(c2nc(Nc3ccc(S(=O)(=O)N[C@H]4CC[C@H](CN5CCN(c6ccc(C7CCC(=O)NC7=O)cc6F)CC5)CC4)cc3Cl)ncc2C(F)(F)F)C1 (stereo partly drawn) — remaining binding (binding; competition with immobilised ligand; 1 µM): 100%
C=CC(=O)N1CCC([C@@H]2CCNc3c(C(N)=O)c(-c4ccc(Oc5ccccc5)cc4)nn32)CC1 — inhibition (enzyme activity; inhibitor; 1 µM): 0%
